Assays:
[1] = test system: Acinetobacter rhizosphaerae; test: Antimicrobial activity against Acinetobacter rhizosphaerae isolate C44 harboring sul1 to sul3 genes assessed as antibiotic resistance breakpoint by agar dilution method; format: functional
In short: (§1)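 Agar dilution on Iso-Sensitest agar for MICs and resistance breakpoints. Each isolate's inoculum (100 μl) was adjusted to OD600 0.4. Isolates came from soil cores of a field given pig slurry, or from the pig slurry itself. They were picked from nonselective or antibiotic plates incubated aerobically at 28°C, purified by restreaking, checked for sul genes by PCR and identified by 16S rRNA sequencing.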

[2] = Antimicrobial activity against Acinetobacter sp. N2 isolate C439 harboring sul1 to sul3 genes assessed as antibiotic resistance breakpoint by agar dilution method; format: functional; in short: as §1
Enterococcus sulfureus = test: Antimicrobial activity against Enterococcus sulfureus isolate PGS61 harboring sul1 to sul3 genes assessed as antibiotic resistance breakpoint by agar dilution method; format: functional; in short: as §1
Aerococcus viridans = test: Antimicrobial activity against Aerococcus viridans isolate PGS22 harboring sul1 to sul3 genes assessed as antibiotic resistance breakpoint by agar dilution method; format: functional; in short: as §1
Acinetobacter lwoffii [3] = test: Antimicrobial activity against Acinetobacter lwoffii isolate PGS47 harboring sul1 to sul3 genes assessed as antibiotic resistance breakpoint by agar dilution method; format: functional; in short: as §1
[4] = test system: Lysinibacillus sphaericus; test: Antimicrobial activity against Bacillus sphaericus isolate C237 harboring sul1 to sul3 genes assessed as antibiotic resistance breakpoint by agar dilution method; format: functional; in short: as §1
[5] = test system: Stenotrophomonas maltophilia; test: Antimicrobial activity against Stenotrophomonas maltophilia isolate C422 harboring sul1 to sul3 genes assessed as antibiotic resistance breakpoint by agar dilution method; format: functional
In short: (§2)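 Isolates were recovered from manured clay soil or pig slurry on Iso-Sensitest agar at 28°C. sul genes were detected by PCR, and identity was assigned by ~800 bp 16S rRNA sequencing. MICs and resistance breakpoints were found by agar dilution on Iso-Sensitest agar, with each inoculum (100 μl) adjusted to OD600 0.4.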

Acinetobacter lwoffii [6] = test: Antimicrobial activity against Acinetobacter lwoffii isolate C37 harboring sul1 to sul3 genes assessed as antibiotic resistance breakpoint by agar dilution method; format: functional; in short: as §1
[7] = test system: Arthrobacter arilaitensis; test: Antimicrobial activity against Arthrobacter arilaitensis isolate C361 harboring sul1 to sul3 genes assessed as antibiotic resistance breakpoint by agar dilution method; format: functional, Glutamicibacter arilaitensis; in short: as §1
[8] = test system: Acinetobacter calcoaceticus; test: Antimicrobial activity against Acinetobacter calcoaceticus isolate C35 harboring sul1 to sul3 genes assessed as antibiotic resistance breakpoint by agar dilution method; format: functional; in short: as §1
Pseudomonas lini = test: Antimicrobial activity against Pseudomonas lini isolate C701 harboring sul1 to sul3 genes assessed as antibiotic resistance breakpoint by agar dilution method; format: functional; in short: as §1
[9] = Antimicrobial activity against Acinetobacter sp. An9 isolate PGS49 harboring sul1 to sul3 genes assessed as antibiotic resistance breakpoint by agar dilution method; format: functional; in short: as §1
Shigella flexneri = test: Antimicrobial activity against Shigella flexneri isolate C506 harboring sul1 to sul3 genes assessed as antibiotic resistance breakpoint by agar dilution method; format: functional; in short: as §2
Bacillus psychrodurans = test: Antimicrobial activity against Bacillus psychrodurans isolate C328 harboring sul1 to sul3 genes assessed as antibiotic resistance breakpoint by agar dilution method; format: functional, Psychrobacillus psychrodurans; in short: as §1
Acinetobacter lwoffii [10] = test: Antimicrobial activity against Acinetobacter lwoffii isolate C2 harboring sul1 to sul3 genes assessed as antibiotic resistance breakpoint by agar dilution method; format: functional; in short: as §1
[11] = Antimicrobial activity against Psychrobacter sp. DY9-2 isolate C711 harboring sul1 to sul3 genes assessed as antibiotic resistance breakpoint by agar dilution method; format: functional; in short: as §2
Acinetobacter lwoffii [12] = test: Antimicrobial activity against Acinetobacter lwoffii isolate C141 harboring sul1 to sul3 genes assessed as antibiotic resistance breakpoint by agar dilution method; format: functional; in short: as §1
Acinetobacter lwoffii [13] = test: Antimicrobial activity against Acinetobacter lwoffii isolate C15 harboring sul1 to sul3 genes assessed as antibiotic resistance breakpoint by agar dilution method; format: functional; in short: as §1
Enterococcus hirae = test: Antimicrobial activity against Enterococcus hirae isolate PGS48 harboring sul1 to sul3 genes assessed as antibiotic resistance breakpoint by agar dilution method; format: functional; in short: as §1
[14] = Antimicrobial activity against Psychrobacter ikaite isolate C713 harboring sul1 to sul3 genes assessed as antibiotic resistance breakpoint by agar dilution method; format: functional; in short: as §2
[15] = test system: Psychrobacter frigidicola; test: Antimicrobial activity against Psychrobacter frigidicola isolate C712 harboring sul1 to sul3 genes assessed as antibiotic resistance breakpoint by agar dilution method; format: functional; in short: as §1
Providencia stuartii = test: Antimicrobial activity against Providencia stuartii isolate C167 harboring sul1 to sul3 genes assessed as antibiotic resistance breakpoint by agar dilution method; format: functional; in short: as §1
[16] = Antimicrobial activity against Psychrobacter ikaite isolate C20 harboring sul1 to sul3 genes assessed as antibiotic resistance breakpoint by agar dilution method; format: functional; in short: as §1
[17] = test system: Acinetobacter calcoaceticus; test: Antimicrobial activity against Acinetobacter calcoaceticus isolate C36 harboring sul1 to sul3 genes assessed as antibiotic resistance breakpoint by agar dilution method; format: functional; in short: as §1

Measured: Activity

CN[C@@H]1[C@H](O[C@H]2[C@H](O[C@H]3[C@H](O)[C@@H](O)[C@H](N=C(N)N)[C@@H](O)[C@@H]3N=C(N)N)O[C@@H](C)[C@]2(O)C=O)O[C@@H](CO)[C@H](O)[C@H]1O [STREPTOMYCIN]
16 µg/mL: [1] | [2] | Enterococcus sulfureus | Aerococcus viridans | Acinetobacter lwoffii [3] | [4] | [5] | Acinetobacter lwoffii [6] | [7] | [8] | Pseudomonas lini | [9] | Shigella flexneri | Bacillus psychrodurans | Acinetobacter lwoffii [10] | [11] | Acinetobacter lwoffii [12] | Acinetobacter lwoffii [13] | Enterococcus hirae | [14] | [15] | Providencia stuartii | [16] | [17]

From ChEMBL document CHEMBL1629633, “Prevalence of sulfonamide resistance genes in bacterial isolates from manured agricultural soils and pig slurry in the United Kingdom” (2009)
